What was measured:
Type in all cases: physicochemical
[1] = Equilibrium solubility in soybean oil; conditions: 37°C, HPLC
Outline: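 The drug was added in excess to triplicate sealed glass vials of soybean oil (2 g, later 1 g), vortexed and incubated at 37°C. Samples were taken at 24, 48 and 72 h or longer after centrifugation at 37°C, 2,800 g for 30 min. Supernatant (20–30 mg) was diluted in 66% v/v chloroform/methanol and quantified by C18 RP-HPLC-UV against a standard curve. Equilibrium was taken when consecutive 24-h points differed <10%; mean ± SD, n ≥ 3.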

[2] = Equilibrium solubility in PEG400, ambient conditions; conditions: PEG400, 37°C, ambient milieu (0.32% w/w water)
Outline: (§1)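 Excess drug was added to triplicate sealed glass vials of excipient (2 g, later 1 g) and held at 37°C with periodic vortexing. Vials were centrifuged at 37°C, 2,800 g for 30 min and sampled at 24, 48 and 72 h or longer. Supernatant (20–30 mg) was diluted in 7% v/v chloroform/methanol and analysed by C18 RP-HPLC-UV. Equilibrium was taken when consecutive 24-h samples differed <10%; mean ± SD, n ≥ 3.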

[3] = Equilibrium solubility in polysorbate 80; conditions: polysorbate 80, 37°C, HPLC
Outline: as §1

[4] = Solubility in PEG400 under dry conditions; conditions: two tailed t-test, ambient vs dry

SMILES | equilibrium solubility in SBO [1] | equilibrium solubility in PEG400 [2] | other results
CC(C)(Oc1ccc(CCNC(=O)c2ccc(Cl)cc2)cc1)C(=O)O [Bezafibrate] | less than the limit of detection |  | 
CCOc1nc2cccc(C(=O)O)c2n1Cc1ccc(-c2ccccc2-c2nnn[nH]2)cc1 [Candesartan] | less than the limit of detection | 13.8 ± 1.5 mg/g | 
C#C[C@]1(O)CC[C@H]2[C@@H]3CCc4cc(O)ccc4[C@H]3CC[C@@]21C [Ethinylestradiol] |  | high solubility | equilibrium solubility in PS80 [3]: high solubility
COc1ccc(Cl)cc1C(=O)NCCc1ccc(S(=O)(=O)NC(=O)NC2CCCCC2)cc1 [Glibenclamide] | less than the limit of detection |  | 
COc1ccc2c(c1)c(CC(=O)O)c(C)n2C(=O)c1ccc(Cl)cc1 [Indomethacin] |  |  | difference in PEG400 solubility between ambient and dry conditions [4]: no significant difference
N[C@@H](Cc1cc(I)c(Oc2cc(I)c(O)c(I)c2)c(I)c1)C(=O)O [Levothyroxine] | less than the limit of detection |  | 
CC(C)(C)NC(=O)[C@@H]1C[C@@H]2CCCC[C@@H]2CN1C[C@@H](O)[C@H](Cc1ccccc1)NC(=O)[C@H](CC(N)=O)NC(=O)c1ccc2ccccc2n1 [Saquinavir] |  | high solubility | 
